How the values were obtained:
[1] = target: T1, Glucocorticoid receptor (Homo sapiens, UniProt P04150); assay: Displacement of GS-red from glucocorticoid receptor by fluorescence polarization assay
T1 sequence (P04150 whole entry): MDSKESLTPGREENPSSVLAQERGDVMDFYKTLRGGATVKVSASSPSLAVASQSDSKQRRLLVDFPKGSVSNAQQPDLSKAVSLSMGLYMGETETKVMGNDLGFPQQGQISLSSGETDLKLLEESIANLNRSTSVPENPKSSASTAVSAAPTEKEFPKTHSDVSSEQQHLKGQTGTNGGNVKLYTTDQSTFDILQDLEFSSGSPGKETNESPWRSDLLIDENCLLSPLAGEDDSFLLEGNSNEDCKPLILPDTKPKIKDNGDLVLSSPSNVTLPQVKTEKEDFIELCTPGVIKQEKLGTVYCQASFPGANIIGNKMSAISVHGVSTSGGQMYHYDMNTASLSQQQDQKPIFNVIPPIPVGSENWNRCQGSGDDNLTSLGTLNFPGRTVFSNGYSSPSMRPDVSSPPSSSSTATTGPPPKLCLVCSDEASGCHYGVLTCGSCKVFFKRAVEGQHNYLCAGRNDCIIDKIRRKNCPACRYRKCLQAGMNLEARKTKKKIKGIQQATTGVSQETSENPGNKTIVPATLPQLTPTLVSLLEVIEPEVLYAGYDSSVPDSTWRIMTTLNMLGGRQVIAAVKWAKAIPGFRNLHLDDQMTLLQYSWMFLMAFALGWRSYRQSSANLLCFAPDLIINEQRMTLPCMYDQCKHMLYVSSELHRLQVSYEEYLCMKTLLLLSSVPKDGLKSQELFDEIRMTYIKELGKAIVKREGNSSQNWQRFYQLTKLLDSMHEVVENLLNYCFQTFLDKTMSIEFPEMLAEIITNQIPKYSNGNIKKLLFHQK

[2] = test system: Rattus norvegicus; assay: Antiinflammatory activity in Sprague-Dawley rat assessed as carrageenan-induced paw edema at 30 mg/kg, po administered as a single dose 2 hrs before carrageenan challenge measured 4 hrs post carrageenan challenge by plethysmometry relative to control
[3] = target: T1, Glucocorticoid receptor; assay: Transactivation activity at GR-alpha in human NP1 Hela cells assessed as inhibition of GAL4-DBD after 20 hrs by luciferase reporter gene assay; assay type: cell-based
[4] = Clearance in Sprague-Dawley rat at 1 mg/kg, iv; assay type: ADME, organism-based; design: dose 1 mg/kg, route intravenous; conditions: in vivo
Procedure, shortened: (§1)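 Male Sprague-Dawley rats received a single intravenous (1 mg/kg) or oral (10 or 50 mg/kg) dose. Plasma pharmacokinetic parameters were derived from these profiles.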

[5] = target: T2, Progesterone receptor (Homo sapiens, UniProt P06401); assay: Displacement of fluorescently labeled ligand from progesterone receptor by fluorescence polarization assay
T2 sequence (P06401 whole entry): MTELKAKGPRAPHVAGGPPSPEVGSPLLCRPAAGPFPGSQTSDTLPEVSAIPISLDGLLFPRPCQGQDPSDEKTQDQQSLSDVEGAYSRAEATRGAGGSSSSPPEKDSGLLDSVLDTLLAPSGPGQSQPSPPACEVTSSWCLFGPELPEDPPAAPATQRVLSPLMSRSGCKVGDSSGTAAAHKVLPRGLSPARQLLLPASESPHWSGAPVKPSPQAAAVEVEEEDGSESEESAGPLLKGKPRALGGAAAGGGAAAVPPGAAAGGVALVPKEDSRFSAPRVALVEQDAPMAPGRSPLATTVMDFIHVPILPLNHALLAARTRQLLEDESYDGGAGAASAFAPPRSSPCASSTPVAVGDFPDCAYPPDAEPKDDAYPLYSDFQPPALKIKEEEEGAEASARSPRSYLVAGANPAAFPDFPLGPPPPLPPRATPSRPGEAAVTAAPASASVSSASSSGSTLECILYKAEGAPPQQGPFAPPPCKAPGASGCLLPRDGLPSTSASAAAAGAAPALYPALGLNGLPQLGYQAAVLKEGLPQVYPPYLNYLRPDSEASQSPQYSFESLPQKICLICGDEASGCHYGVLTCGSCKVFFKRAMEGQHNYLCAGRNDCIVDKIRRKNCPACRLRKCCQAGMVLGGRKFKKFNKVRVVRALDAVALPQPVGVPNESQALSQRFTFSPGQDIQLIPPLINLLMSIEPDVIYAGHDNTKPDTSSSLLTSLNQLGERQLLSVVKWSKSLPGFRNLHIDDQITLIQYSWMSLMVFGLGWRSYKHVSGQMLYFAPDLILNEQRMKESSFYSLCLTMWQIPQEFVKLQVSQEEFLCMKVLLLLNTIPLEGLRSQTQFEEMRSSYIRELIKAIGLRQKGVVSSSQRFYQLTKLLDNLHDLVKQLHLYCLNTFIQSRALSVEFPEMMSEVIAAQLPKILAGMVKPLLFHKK

[6] = target: T1, Glucocorticoid receptor; assay: Transrepression activity at glucocorticoid receptor alpha in IL-1beta-stimulated human A549 cells assessed as inhibition of NFkappaB-dependent E-selectin transcription by luciferase reporter gene assay; assay type: cell-based
[7] = test system: Rattus norvegicus; assay: Antiinflammatory activity in po dosed Freund's complete adjuvant-induced Lewis rat arthritis model assessed as reduction in progression of arthritis; assay type: functional, organism-based
Procedure, shortened: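 Male Lewis rats were inoculated with Mycobacterium butyricum in incomplete Freund's adjuvant. Oral dosing was daily and preventative, running from day 0 to day 21. Onset and progression of arthritis were followed, and ED50 was estimated from the dose response.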

[8] = AUC in Sprague-Dawley rat at 1 mg/kg, iv; assay type: ADME, organism-based; design: dose 1 mg/kg, route intravenous; conditions: plasma; procedure, shortened: as §1
[9] = test system: Blood; assay: Antiinflammatory activity in Sprague-Dawley rat whole blood assessed as inhibition of LPS-induced TNFalpha production
[10] = test system: SAOS-2; assay: Induction of alkaline phosphatase expression in human Saos2 cells after 3 days by spectrophotometry; assay type: cell-based; conditions: SAOS-2, 72 h
[11] = Oral bioavailability in Sprague-Dawley rat at 50 mg/kg; assay type: ADME, organism-based; conditions: in vivo; procedure, shortened: as §1
[12] = AUC in Sprague-Dawley rat at 10 mg/kg, po; assay type: ADME, organism-based; design: dose 10 mg/kg, route oral; conditions: plasma; procedure, shortened: as §1
[13] = test system: Blood; assay: Antiinflammatory activity in human whole blood assessed as inhibition of TNF-alpha-induced IL-8 production after overnight incubation by ELISA; assay type: functional, tissue-based
[14] = Cmax in Sprague-Dawley rat at 10 mg/kg, po; assay type: ADME, organism-based; design: dose 10 mg/kg, route oral; conditions: in vivo; procedure, shortened: as §1
[15] = test system: Blood; assay: Antiinflammatory activity in human whole blood assessed as inhibition of TNF-alpha-induced IL-8 production after overnight incubation by ELISA relative to dexamethasone; assay type: functional

| Ki [1] | EC50 [3] | clearance [4] | Ki [5] | EC50 [6] | AUC [8] | EC50 [9] | bioavailability [11] | AUC [12] | EC50 [13] | Cmax [14] | Compound | level, % of control at 30 mg/kg [2] | Activity [7] | Emax [10] | Imax [15] |
| --- | --- | --- | --- | --- | --- | --- | --- | --- | --- | --- | --- | --- | --- | --- | --- |
| 1.64 nM | 113 nM | 34 mL/min/kg | 1830 nM | 6.89 nM | 526 ng·h/mL | 215 nM | 107% | 904 ng·h/mL | 532 nM | 351 ng/mL | CCN(C)C(=O)c1ccc(-c2ccc3c(n2)Oc2ccccc2[C@@H]3C(C)(C)C(=O)Nc2nncs2)cc1F | 54% | Dose-dependent effect | 24% | 76% |
| 1.94 nM | 143 nM | 49.5 mL/min/kg | 1530 nM | 33.8 nM | 342 ng·h/mL | 189 nM | 119% | 673 ng·h/mL | 1470 nM | 285 ng/mL | CN(C)C(=O)c1ccc(-c2ccc3c(n2)Oc2ccccc2[C@H]3C(C)(C)C(=O)Nc2nncs2)cc1F | 42% | Dose-dependent effect | 13% | 55% |

Source: ChEMBL document CHEMBL1909630, “Azaxanthene based selective glucocorticoid receptor modulators: design, synthesis, and pharmacological evaluation of (S)-4-(5-(1-((1,3,4-thiadiazol-2-yl)amino)-2-methyl-1-oxopropan-2-yl)-5H-chromeno[2,3-b]pyridin-2-yl)-2-fluoro-N,N-dimethylbenzamide (BMS-776532) and its methylene homologue …” (J Med Chem, 2011)
